CTSL1 counter: counter-screen for PFM18AAP inhibitors: inhibitors of F. hepatica cathepsin L1; recombinant F. hepatica cathepsin L1, Z-Leu-Arg-MCA fluorescence; inhibition, % at 5.96 µM; actives 0.49% (n = 300,000); AID 1906;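 active means inhibition above the mean of all tested compounds plus 3 SD, set per screening campaign, cut at about 17% in these data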;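 further: 0% = plate median of test compound wells and 100% = 1 µM Z-Phe-Ala-diazomethylketone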
CHOP inhibitor: blocks CHOP induction under ER stress; inhibition, % at 10 µM; AID 2732; actives 3.8% (n = 220,000); CHO-K1 CHOP-promoter luciferase, tunicamycin-induced, 15-18 h;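 active means compounds that reduced the stress-induced luciferase reporter signal by more than about 70% of percent inhibition, limit read from the data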;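 further: 0% = tunicamycin plus vehicle and 100% = wells without tunicamycin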
UPR XBP1 act: activators of adaptive arm of unfolded protein response (XBP1); CHO-XBP1 luciferase reporter, IRE1-XBP1 UPR activation, luminescence; percent of tunicamycin response, DMSO as zero; activation, % at 20 µM; actives 0.33% (n = 330,000); AID 463104;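 active means versus positive control, 20 µM dose yields 30% or more activation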;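 further: 100% = tunicamycin at 10 µg/mL and 0% = DMSO only wells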
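Material: CHO cell line with stable XBP1 luciferase reporter; schedule: 16-18 h cell attachment at 37 °C, then 6 h compound exposure; signal: glow luminescence from Steady-Glo reagent; medium: serum-containing F12 medium, 10% FBS; benchmarks: tunicamycin 10 µg/mL and vehicle-only wells; read-out: percent activation relative to tunicamycin reference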
CHOP UPR activ: activators of apoptotic arm of unfolded protein response (CHOP) | CHO-CHOP luciferase reporter, UPR activation, luminescence; percent of tunicamycin response over DMSO baseline | activation, % at 10 µM | actives 0.34% (n = 330,000) | AID 449763;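 active means at 10 µM dose, activation of 40% or more, normalized to positive control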;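 further: 100% = tunicamycin at 10 µg/mL and 0% = DMSO alone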
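Test system: CHO CHOP reporter cells. Input: 500 CHO-CHOP cells per well. Medium: F12 with 10% FBS. Technique: luciferase luminescence. Measure: percent activation relative to tunicamycin control. Dosing: 10 µM compound, 0.5% DMSO. Timing: 16-18 h cell attachment, then 6 h compound exposure, 37 °C.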
UCH37 DUB inh: blocks the human deubiquitinase UCH37. purified proteasome/UCH37, Ub-AMC cleavage fluorescence. inhibition, % (no concentration beside the values). actives 0.33% (n = 330,000). AID 588478;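 active means mean inhibition over replicate wells above about 20%, limit read from the data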;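 further: 0% = compound-free wells with enzyme and 100% = wells lacking proteasome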
Target sequence (Q9Y5K5 whole entry, looked up): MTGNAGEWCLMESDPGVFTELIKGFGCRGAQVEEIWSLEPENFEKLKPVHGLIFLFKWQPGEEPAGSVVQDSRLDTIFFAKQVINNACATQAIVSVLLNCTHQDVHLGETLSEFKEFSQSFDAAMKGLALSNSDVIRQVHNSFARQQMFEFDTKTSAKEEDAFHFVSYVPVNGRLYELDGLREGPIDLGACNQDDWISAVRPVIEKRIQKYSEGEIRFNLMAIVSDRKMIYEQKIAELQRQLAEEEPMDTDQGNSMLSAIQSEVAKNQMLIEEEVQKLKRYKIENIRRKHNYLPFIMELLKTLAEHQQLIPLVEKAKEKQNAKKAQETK
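system = Proteasome-associated human UCH37 deubiquitinase | amount = 0.15 nM proteasome as dispensed | medium = pH 7.4 Tris-HCl (50 mM) with ovalbumin, ATP-MgCl2, DTT | incubation = 30 min preincubation with enzyme, 25 min cleavage at room temperature | detection = AMC fluorescence 355/460 nm | read-out basis = percent inhibition | controls = no-proteasome and no-compound wells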
* hit, by the source's call; nt = no result given. This excerpt belongs to a sample that is enriched for hits.

SMILES | CTSL1 counter | CHOP inhibitor | UPR XBP1 act | CHOP UPR activ | UCH37 DUB inh
O=C(CNC(=O)C1CCCCC1)OCn1nnc2ccccc2c1=O | 56* | 36 | -2 | 1 | 4
Cc1cccc(C=NNC(=O)c2cc(Br)ccc2O)n1 | nt | nt | nt | nt | 6
CCCCCC(=O)NN=C(C)c1ccc(NC(=O)c2ccco2)cc1 | nt | nt | nt | nt | -2
CC1CCN(S(=O)(=O)c2ccc3c(c2)oc(=O)n3CC(=O)NCc2ccc3c(c2)OCO3)CC1 | -2 | 83* | -4 | 2 | 7
COc1ccc(CC(C)=NNC(=O)c2ccc(C)cc2C)cc1 | nt | nt | nt | nt | 2
O=C(NN=Cc1cccc2ccccc12)c1cccs1 | nt | nt | nt | nt | 1
CCOc1ccc(N(CC(=O)NN=Cc2ccc(OC(C)C)cc2)S(C)(=O)=O)cc1 | nt | nt | nt | nt | 0
O=C(NN=Cc1ccc([N+](=O)[O-])s1)c1cccc(Br)c1 | nt | nt | nt | nt | 6
O=C(OCn1ncc(Cl)c(Cl)c1=O)c1ccccc1Cl | 0 | 107* | nt | nt | 4
CCc1nnc(NC(=O)[C@@H](NC(=O)c2cccc(S(=O)(=O)N(CC)CC)c2)C(C)C)s1 | -3 | 83* | -2 | -1 | -5
COc1ccc(C(=O)/C=C/Nc2ccc(S(=O)(=O)Nc3cccc(C(C)=O)c3)cc2)cc1 | 1 | 79* | 1 | 8 | nt
Oc1ccccc1C=Nn1c(COc2ccccc2)n[nH]c1=S | nt | nt | nt | nt | 1
CN(Cc1c(C(=O)NN=Cc2ccc(O)cc2)nnn1-c1nonc1N)C1CCCCC1 | nt | nt | nt | nt | 5
CCCN(CC(=O)Nc1cccc(Br)c1)CC(=O)Nc1ccc(F)c(F)c1F | -3 | 79* | -6 | -2 | 5
CON=Cc1ccc(N2CCCC2)c([N+](=O)[O-])c1 | nt | nt | nt | nt | 4
COc1cc(/C=C2\SC(=O)N(Cc3ccc(Cl)cc3)C2=O)cc([N+](=O)[O-])c1O | nt | 107* | nt | nt | 22*
CCc1ccc(S(=O)(=O)/N=C2\C=CC(=O)c3ccccc32)cc1 | -2 | -30 | 18 | 14 | nt
CC(=NNC(=O)c1cc(C(C)(C)C)[nH]n1)C12CC3CC(CC(C3)C1)C2 | nt | nt | nt | nt | 0
c1ccc(-c2cc3ccccc3[nH]2)cc1 | 5 | nt | 0 | 4 | 0
Cc1cc(Oc2ccc(C#N)cc2)nc(NCc2ccccc2)n1 | -3 | 77* | 0 | -3 | 3
CCOc1ccc(CC(=O)NN=Cc2cccnc2)cc1OCC | nt | nt | nt | nt | 0
CC(C)Cn1c(N)c(C(=O)CSc2cc(Cl)ccc2Cl)c(=O)n(C)c1=O | -4 | 96* | 4 | 5 | 7
Cc1ccc(OC(C)C(=O)NN=Cc2ccccn2)cc1 (stereo not drawn) | nt | nt | nt | nt | 1
COc1cc(C=NNc2ncnc3sc4c(c23)CCC4)ccc1O | nt | nt | nt | nt | -1
COc1ccc(C=NNC(=O)c2ccc(O)cc2)cc1CN1CCCc2ccccc21 | nt | nt | nt | nt | -1
SMILES | CTSL1 counter | CHOP inhibitor | UPR XBP1 act | CHOP UPR activ | UCH37 DUB inh
O=C(Nc1ccc(Cl)cc1)Nc1csc([N+](=O)[O-])c1 | 3 | 76* | 8 | 14 | 5
CC(C)CC(=O)OCC(=O)Nc1ccccc1Sc1ccccc1 | -1 | 84* | 2 | 0 | 2
CCCN(CCC)C(=O)CC(c1ccccc1)c1ccco1 (stereo not drawn) | 41* | -2 | -2 | 2 | 5
CCCc1cc(C(=O)OC)c(NC(=O)OCC)s1 | -1 | 74* | -2 | -1 | 1
Cc1ccc(-c2cc(-c3ccccc3)nc(NN=Cc3cccnc3)n2)cc1 | nt | nt | nt | nt | -20
CC(=NN(Cc1ccccc1)c1ccccc1)c1cccnc1 | nt | nt | nt | nt | 5
COc1ccc(-c2ccc(-c3noc(-c4ccccc4F)n3)c(OC)n2)cc1 | nt | 74* | nt | nt | -389
O=C(Oc1nsnc1N1CCOCC1)N1CCOCC1 | -1 | 71* | -1 | -2 | 7
O=C(CSCc1ccc(Cl)cc1)NN=Cc1ccco1 | nt | nt | nt | nt | 2
Cc1cc(=O)[nH]c(N=C(N)Nc2ccc3c(c2)OCCO3)n1 | nt | nt | nt | nt | 0
Cn1cc(/C=C/C(=O)c2ccccc2)c2ccccc21 | 2 | 30 | -5 | -3 | 0
CCCCCCNC(=O)c1c(O)c2ccccc2[nH]c1=O | 3 | 88* | 1 | 1 | 3
C[C@@H](OC(=O)N(C)Cc1ccccc1)[C@H]1O[C@]2(C)CCCC[C@H]1O2 | nt | nt | 0 | 0 | 30*
CCOc1cc(C=NNC(=O)c2ccncc2)ccc1OC(=O)c1ccc([N+](=O)[O-])cc1 | nt | nt | nt | nt | 2
CN(C)c1ccc(-c2nn3c(-c4ccc(Cl)cc4)nnc3s2)cc1 | nt | -8 | nt | nt | -56
Cc1cc(C)nc(NS(=O)(=O)c2ccc(N/C=C/C(=O)c3ccc(Cl)c(Cl)c3)cc2)n1 | 1 | 80* | -2 | 0 | nt
O=C(NCc1cc(C(F)(F)F)ccc1Cl)c1cccc2c1C(=O)c1ccc(-c3ccc(OC(F)(F)F)cc3)cc1S2(=O)=O | nt | nt | 162* | 91* | nt
CCOC(=O)C1=C(CSc2nc3ccccc3s2)NC(=O)NC1c1cccc([N+](=O)[O-])c1 (stereo not drawn) | 1 | 78* | -5 | -2 | 1
N#C/C(=C\c1ccc(O)c(O)c1)C(=O)NCCc1ccccc1 | 2 | -10 | 16 | 223* | 6
Cn1cc(Br)c(C(=O)NN=Cc2cccc(OC3CSC3)c2)n1 | nt | nt | nt | nt | 1
O=C(CNC(=S)N(Cc1ccccc1)Cc1ccccc1F)NCc1ccc(Cl)cc1 | nt | 78* | nt | nt | -1
Cc1ccc2[nH]c(=O)c(CN(Cc3ccccc3)Cc3nnnn3C3CCCC3)cc2c1 | 5 | 76* | -2 | 4 | 0
Clc1ccc(Cl)c(-c2ccc(C=Nc3ncn[nH]3)o2)c1 | nt | nt | nt | nt | 6
CNC(=S)NNC(=O)COc1ccccc1C | -4 | -21 | -5 | -1 | 2
COC(=O)c1ccc(C=NOCC(=O)Nc2cc(F)ccc2F)cc1 | nt | nt | nt | nt | 0
SMILES | CTSL1 counter | CHOP inhibitor | UPR XBP1 act | CHOP UPR activ | UCH37 DUB inh
CCCc1cc(C(=O)NC2CCCCC2)no1 | -3 | 0 | 2 | 1 | 0
CCOC(=O)c1c2ccccc2[n+]([O-])n1[C@@H](C)C(N)=O | 4 | nt | 0 | -1 | 32*
CCOP(=O)(OCC)C(Nc1cccc(C(F)(F)F)c1)c1ccc(C)cc1 (stereo not drawn) | 2 | 12 | -2 | 2 | 6
CSc1nc(N(C)CCO)c2sc3nc(-c4ccco4)c4c(c3c2n1)CCC4 | 22* | -105 | 0 | -1 | -10
O=C1CC(c2ccco2)Cc2nc(Nc3ccc(F)cc3)ncc21 (stereo not drawn) | 3 | 49 | -3 | 1 | -7
OC(COCc1ccc(Cl)cc1)CN1CCN(CC(O)COCc2ccc(Cl)cc2)CC1 (stereo not drawn) | -2 | 88* | 2 | 2 | 5
FC(F)(F)c1cc(Sc2ccccc2)nc(-c2ccccn2)n1 | 1 | 71* | 4 | -1 | 1
